# Laboratory results from the EternaBench riboswitch data.
# System: MS2 coat protein
# Assay: apparent Kd, MS2 coat protein; higher = weaker binding; RNA-MaP array; theophylline 2 mM where present
# Method in brief: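 Stalled E. coli RNA polymerase produced the designs on Illumina sequencing-chip clusters. SNAP-549-labelled MS2 coat protein was added from 0.7 or 1.5 nM, doubling to 3 µM, without and then with constant ligand, in 100 mM Tris-HCl pH 7.5, 80 mM KCl, 4 mM MgCl2, BSA, DTT, yeast tRNA and Tween-20. The apparent Kd is the median of filtered per-cluster fits of green signal normalised to red-channel RNA signal and control-cluster median Fmax.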
# [1] = designed as: OFF switch for theophylline, no ligand
# [2] = ligand present: theophylline, designed as: OFF switch for theophylline
# [3] = designed as: ON switch for theophylline, no ligand
# [4] = ligand present: theophylline, designed as: ON switch for theophylline
Sequence,apparent Kd [1] [nM],apparent Kd [2] [nM],apparent Kd [3] [nM],apparent Kd [4] [nM]
ACGUCCGGUUUACUCGUGGGCAUGGUCGAUACCAGUAUUUUAAUCUACCCUUGGCAGCGACAUGAGGAUCACCCAUGUGCGAAGA,23.5,32.4,,
CAUACUUUAUCCUAUGAGCCUAUUUGUGAUACCAGCAUCUAAAUUUGCCCUUGGCAGCACUUACAUGAGGAUCACCCAUGUUUUA,,,26.8,40.7
UUAGAUAUGACAGAUACCAGCGUGUUGUUGAACAUGAGGAUCACCCAUGUAGUGAUCGAGCGCCCUUGGCAGCUGGUGUGUUUGG,,,161,181
UUGCAUAUCUUGGAUACCAGCACAUGAGGAUCACCCAUGUCCGCGGGAUAGCUCCAGAUGUGCCCUUGGCAGCCACAUGCACUUG,10.2,26.4,,
AACCGAGGCUAUCCUCUAAGAAAAUGUGAUACCAGAAUAAUUUUAUUCCCUUGGCAGCAUGACAUGAGGAUCACCCAUGUGUCUU,,,187,151
AUAAGUAAUGUUACGUGUUUUAUUACAGAUACCAGACUAUACGUUGUCCCUUGGCAGCUGAAUUACAUGAGGAUCACCCAUGUUG,15.1,17.3,,
ACCGCAGGUCCUGAUACCAGAGACAUGAGGAUCACCCAUGUCCGAUCGUCCUGCCUCAGGCUCCCUUGGCAGCAGGGCUUGUCCU,14.3,27.1,,
ACGACGCAUAGUGAUACCAGUAGAACAUGAGGAUCACCCAUGUCUGUUAUGUACAAAUACUGCCCUUGGCAGCACUAUGCGUCAG,,,9.79,10.7
AACAUGAGGACGGAUACCAGUCACAUGAGGAUCACCCAUGUACAUGAGGAUCACCCAUGUGGCCCUUGGCAGCCGCAUGUGAUCA,327,473,,
ACUAGUUGUGCAGAUACCAGACAUGAGGAUCACCCAUGUUUGGGAUCUAAUGAUCAUCCUGUCCCUUGGCAGCUGUACAUCUAGA,103,26.3,,
GCACCAGGUACGGAUACCAGCUGCUCGAGAUACAUGAGGAUCACCCAUGUGACCUGGUUUAGCCCUUGGCAGCUGUACCUGGUGC,,,15.8,9.98
AAUAACAUGAGGAUCACCCAUGUAAAAGAUACCAGAGUGAUGAUCCUCCCUUGGCAGCUUAACGCUGAUUGGAAACAAUCAGCGA,,,147,225
AACCGAGGCUAUCCUCUCCGACUAUGUGAUACCAGAAUAAUUUUAUUCCCUUGGCAGCAUGACAUGAGGAUCACCCAUGUCUCUU,,,15.8,20.7
AGCCGAAACCUUGAUACCAGAUCAUGCUGCACAUGAGGAUCACCCAUGUCGUUAAACAUGGUCCCUUGGCAGCAAGUUAGGAUCU,,,76.4,23.9
UGUAACAUGAGGAUCACCCAUGUGAGUGAUACCAGACUAGUGUUGGUCCCUUGGCAGCACGCUGGACGAAUGUGUAGUCUAUGCG,,,78.3,83.7
AGCCCUGUGCUAGAUACCAGCUACAUGAGGAUCACCCAUGUGCGUCAGGACUGACUGUGUAGCCCUUGGCAGCUACUCGCAUGUA,16.2,30.9,,
GAGCUGAUGUAGGGUGGAUAUCCUUGAGAUACCAGUACAGAAAUGUACCCUUGGCAGCUCUUCCUUACAUGAGGAUCACCCAUGU,18.7,23.1,,
UCACAUGAGGAUCACCCAUGUACAGGCGAUACCAGCCGUACAUUGGGCCCUUGGCAGCGCACCGAGACCUUUUAAAGCACUUCGG,,,35.1,121
GAUGAUAUUGCAGAUACCAGACACAUGAGGAUCACCCAUGUCUCUGUGAUGUAGGAUUGUGUCCCUUGGCAGCUGCGAUAUCAUC,229,91.3,,
UGACGAUACCUGGAUACCAGCGACAUGAGGAUCACCCAUGUAUGAGGAUCAGCCAUGUUAUGCCCUUGGCAGCCACGAAAGUCUU,45.7,171,,
AUAUGAUCAUACGAUACCAGAAAUGGUAUUCCUUUAUUUCUUACAUGAGGAUCACCCAUGUUCCCUUGGCAGCGUAUGAUCAUAU,363,123,,
AGACAUGUAAGAUAAAUGACUUAUACAGAUACCAGACUGUCUAAUGUCCCUUGGCAGCUGCAUAACAUGAGGAUCACCCAUGUAA,28,26.1,,
GAACAUGAGGAUCACCCAUGUGAGAAUGAUACCAGUAGAAGAAGAUGCCCUUGGCAGCGUGCGUGAGGAUCACCCAUGUAGGAGG,24.2,27.9,,
